Data: the M2OR odorant receptor database
Positions count from the first letter of the chain named.

Legend:
Conditions in all cases: stereoisomer not certain
[1] = target: T1, OR11H2 (Homo sapiens) (UniProt Q8NH07)
T1 sequence (whole entry): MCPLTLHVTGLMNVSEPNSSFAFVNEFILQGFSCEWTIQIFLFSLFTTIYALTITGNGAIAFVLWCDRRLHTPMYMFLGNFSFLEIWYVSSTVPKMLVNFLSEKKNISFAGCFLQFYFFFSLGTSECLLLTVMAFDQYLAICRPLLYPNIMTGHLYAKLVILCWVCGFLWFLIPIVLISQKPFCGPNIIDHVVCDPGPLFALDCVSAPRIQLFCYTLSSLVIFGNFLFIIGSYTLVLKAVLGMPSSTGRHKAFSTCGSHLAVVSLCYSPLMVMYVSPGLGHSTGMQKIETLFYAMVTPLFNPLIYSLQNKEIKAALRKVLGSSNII
Summary of the method: (§1)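 Each receptor–molecule pair is labelled responsive or non-responsive (inactive) according to whether the original authors judged the measured signal statistically different from baseline. The data were taken from the main text and supplementary material of published papers and checked for typos and inconsistencies. Assay methods differed by source, with transient luciferase assays in mammalian cell lines being common.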

[2] = target: T2, OR11H4 (Homo sapiens) (UniProt Q8NGC9)
T2 sequence (whole entry): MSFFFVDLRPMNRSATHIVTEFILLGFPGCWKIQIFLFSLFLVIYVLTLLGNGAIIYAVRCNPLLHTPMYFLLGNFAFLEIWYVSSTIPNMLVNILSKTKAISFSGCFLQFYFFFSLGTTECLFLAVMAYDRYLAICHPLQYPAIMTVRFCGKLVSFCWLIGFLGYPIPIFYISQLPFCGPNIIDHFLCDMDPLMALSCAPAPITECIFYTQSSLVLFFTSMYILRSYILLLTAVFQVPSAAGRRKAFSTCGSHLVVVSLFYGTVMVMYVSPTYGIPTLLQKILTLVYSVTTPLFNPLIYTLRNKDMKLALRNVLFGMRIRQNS
Summary of the method: as §1

[3] = target: T3, OR11H6 (Homo sapiens) (UniProt Q8NGC7)
T3 sequence (whole entry): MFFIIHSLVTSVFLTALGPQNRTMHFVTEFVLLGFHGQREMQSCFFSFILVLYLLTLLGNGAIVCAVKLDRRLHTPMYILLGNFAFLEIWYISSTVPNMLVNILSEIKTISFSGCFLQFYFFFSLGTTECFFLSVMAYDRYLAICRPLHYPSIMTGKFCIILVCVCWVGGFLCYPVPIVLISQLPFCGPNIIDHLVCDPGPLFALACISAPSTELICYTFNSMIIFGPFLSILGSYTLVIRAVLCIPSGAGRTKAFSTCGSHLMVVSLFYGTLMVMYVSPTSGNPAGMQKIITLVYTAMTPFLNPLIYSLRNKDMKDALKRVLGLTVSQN
Summary of the method: as §1

[4] = target: T4, OR11L1 (Homo sapiens) (UniProt Q8NGX0)
T4 sequence (whole entry): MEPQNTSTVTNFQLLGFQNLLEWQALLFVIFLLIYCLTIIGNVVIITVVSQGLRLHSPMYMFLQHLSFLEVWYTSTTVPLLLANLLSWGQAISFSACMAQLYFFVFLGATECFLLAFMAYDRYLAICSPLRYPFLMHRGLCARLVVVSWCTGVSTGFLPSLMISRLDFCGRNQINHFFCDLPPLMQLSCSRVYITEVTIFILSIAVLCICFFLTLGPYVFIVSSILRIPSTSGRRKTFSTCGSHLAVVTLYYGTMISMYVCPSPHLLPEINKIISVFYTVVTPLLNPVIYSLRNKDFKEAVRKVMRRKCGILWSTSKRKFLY
Summary of the method: as §1

[5] = target: T5, OR12D2 (Homo sapiens) (UniProt P58182)
T5 sequence (whole entry): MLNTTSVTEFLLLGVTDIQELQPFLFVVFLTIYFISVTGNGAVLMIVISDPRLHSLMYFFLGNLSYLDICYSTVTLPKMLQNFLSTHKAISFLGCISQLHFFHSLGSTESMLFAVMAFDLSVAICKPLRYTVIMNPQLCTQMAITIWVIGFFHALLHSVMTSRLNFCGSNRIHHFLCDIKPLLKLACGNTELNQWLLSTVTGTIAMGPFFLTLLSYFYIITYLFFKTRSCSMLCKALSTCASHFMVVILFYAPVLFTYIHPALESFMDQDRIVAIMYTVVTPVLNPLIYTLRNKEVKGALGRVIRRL
Summary of the method: as §1

[6] = target: T6, OR12D3 (Homo sapiens) (UniProt Q9UGF7)
T6 sequence (whole entry): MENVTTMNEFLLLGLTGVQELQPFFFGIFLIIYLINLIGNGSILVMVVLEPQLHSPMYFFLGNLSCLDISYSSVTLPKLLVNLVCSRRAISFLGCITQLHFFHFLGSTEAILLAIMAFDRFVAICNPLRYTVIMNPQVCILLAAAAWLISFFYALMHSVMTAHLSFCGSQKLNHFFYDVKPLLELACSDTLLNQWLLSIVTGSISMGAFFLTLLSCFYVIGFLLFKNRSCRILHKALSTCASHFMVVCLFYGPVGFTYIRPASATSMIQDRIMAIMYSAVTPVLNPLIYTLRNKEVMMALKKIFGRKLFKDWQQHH
Summary of the method: as §1

[7] = target: T7, OR13A1 (Homo sapiens) (UniProt Q8NGR1)
T7 sequence (whole entry): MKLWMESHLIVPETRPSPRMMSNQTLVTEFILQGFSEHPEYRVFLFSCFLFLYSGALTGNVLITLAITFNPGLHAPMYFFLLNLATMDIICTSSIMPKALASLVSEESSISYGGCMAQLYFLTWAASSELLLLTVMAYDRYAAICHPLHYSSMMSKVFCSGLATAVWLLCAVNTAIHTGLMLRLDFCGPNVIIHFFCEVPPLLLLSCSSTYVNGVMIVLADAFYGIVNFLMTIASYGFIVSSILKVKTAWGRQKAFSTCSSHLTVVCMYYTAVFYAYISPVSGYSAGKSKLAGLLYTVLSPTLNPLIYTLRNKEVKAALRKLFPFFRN
Summary of the method: as §1

[8] = target: T8, OR13C2 (Homo sapiens) (UniProt Q8NGS9)
T8 sequence (whole entry): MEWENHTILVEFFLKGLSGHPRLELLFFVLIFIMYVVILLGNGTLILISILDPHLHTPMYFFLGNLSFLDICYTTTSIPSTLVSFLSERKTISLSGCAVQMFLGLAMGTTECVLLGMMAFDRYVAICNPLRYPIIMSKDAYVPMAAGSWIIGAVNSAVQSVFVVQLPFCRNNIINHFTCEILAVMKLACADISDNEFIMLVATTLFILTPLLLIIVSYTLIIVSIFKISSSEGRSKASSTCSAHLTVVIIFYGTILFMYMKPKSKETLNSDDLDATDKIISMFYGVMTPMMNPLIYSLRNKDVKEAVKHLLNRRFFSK
Summary of the method: as §1

[9] = target: T9, OR13C3 (Homo sapiens) (UniProt Q8NGS6)
T9 sequence (whole entry): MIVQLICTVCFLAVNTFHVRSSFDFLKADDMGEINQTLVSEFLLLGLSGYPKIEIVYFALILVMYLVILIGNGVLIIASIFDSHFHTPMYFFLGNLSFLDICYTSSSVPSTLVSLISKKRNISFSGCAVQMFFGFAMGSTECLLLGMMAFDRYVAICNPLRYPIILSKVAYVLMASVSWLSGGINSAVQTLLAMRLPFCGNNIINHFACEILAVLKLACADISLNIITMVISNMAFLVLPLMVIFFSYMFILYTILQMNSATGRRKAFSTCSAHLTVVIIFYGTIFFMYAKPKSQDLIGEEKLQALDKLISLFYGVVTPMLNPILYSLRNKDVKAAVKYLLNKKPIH
Summary of the method: as §1

[10] = target: T10, OR13C4 (Homo sapiens) (UniProt Q8NGS5)
T10 sequence (whole entry): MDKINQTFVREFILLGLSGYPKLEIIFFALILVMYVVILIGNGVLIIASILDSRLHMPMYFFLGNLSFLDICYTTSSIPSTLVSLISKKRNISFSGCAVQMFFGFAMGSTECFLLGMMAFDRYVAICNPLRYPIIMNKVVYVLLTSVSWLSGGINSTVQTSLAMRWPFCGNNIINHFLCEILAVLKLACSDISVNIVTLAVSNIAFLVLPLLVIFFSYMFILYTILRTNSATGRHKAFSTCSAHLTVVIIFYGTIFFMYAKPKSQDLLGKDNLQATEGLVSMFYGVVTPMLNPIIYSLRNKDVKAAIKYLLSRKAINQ
Summary of the method: as §1

[11] = target: T11, OR13C5 (Homo sapiens) (UniProt Q8NGS8)
T11 sequence (whole entry): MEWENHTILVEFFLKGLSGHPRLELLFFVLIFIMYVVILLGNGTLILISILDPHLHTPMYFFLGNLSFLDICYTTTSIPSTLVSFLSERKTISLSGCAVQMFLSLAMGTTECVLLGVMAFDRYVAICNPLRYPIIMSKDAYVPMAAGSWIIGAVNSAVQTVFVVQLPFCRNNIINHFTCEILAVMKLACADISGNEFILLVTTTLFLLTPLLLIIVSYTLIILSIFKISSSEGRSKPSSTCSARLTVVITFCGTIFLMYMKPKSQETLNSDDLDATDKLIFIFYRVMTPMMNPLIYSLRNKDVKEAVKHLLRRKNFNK
Summary of the method: as §1

[12] = target: T12, OR13C8 (Homo sapiens) (UniProt Q8NGS7)
T12 sequence (whole entry): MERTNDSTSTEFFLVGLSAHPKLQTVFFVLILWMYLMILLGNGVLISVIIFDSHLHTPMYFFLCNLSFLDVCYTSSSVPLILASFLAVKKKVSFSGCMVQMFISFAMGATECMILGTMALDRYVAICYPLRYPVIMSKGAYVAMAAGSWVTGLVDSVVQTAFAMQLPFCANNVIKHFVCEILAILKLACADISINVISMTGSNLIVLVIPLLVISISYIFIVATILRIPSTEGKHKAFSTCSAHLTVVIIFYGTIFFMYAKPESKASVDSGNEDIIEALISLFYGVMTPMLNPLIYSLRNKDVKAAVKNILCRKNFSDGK
Summary of the method: as §1

[13] = target: T13, OR13C9 (Homo sapiens) (UniProt Q8NGT0)
T13 sequence (whole entry): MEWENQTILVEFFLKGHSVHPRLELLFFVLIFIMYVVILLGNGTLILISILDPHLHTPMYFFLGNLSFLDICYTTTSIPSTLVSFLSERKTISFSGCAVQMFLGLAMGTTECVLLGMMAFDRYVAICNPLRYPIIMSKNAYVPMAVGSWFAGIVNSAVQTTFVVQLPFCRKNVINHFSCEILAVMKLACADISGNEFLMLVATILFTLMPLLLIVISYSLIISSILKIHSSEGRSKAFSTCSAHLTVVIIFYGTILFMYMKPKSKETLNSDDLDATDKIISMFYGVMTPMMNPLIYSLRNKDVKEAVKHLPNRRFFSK
Summary of the method: as §1

[14] = target: T14, OR13D1 (Homo sapiens) (UniProt Q8NGV5)
T14 sequence (whole entry): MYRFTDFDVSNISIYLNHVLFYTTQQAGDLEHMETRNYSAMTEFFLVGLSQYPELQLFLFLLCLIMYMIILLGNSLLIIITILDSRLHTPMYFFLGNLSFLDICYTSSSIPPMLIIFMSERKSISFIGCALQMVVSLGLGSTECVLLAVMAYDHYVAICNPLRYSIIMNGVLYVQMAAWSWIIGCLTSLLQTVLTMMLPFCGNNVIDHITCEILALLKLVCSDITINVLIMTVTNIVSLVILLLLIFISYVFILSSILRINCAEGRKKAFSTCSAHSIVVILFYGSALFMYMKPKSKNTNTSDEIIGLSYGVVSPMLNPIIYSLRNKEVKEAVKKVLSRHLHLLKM
Summary of the method: as §1

[15] = target: T15, OR13F1 (Homo sapiens) (UniProt Q8NGS4)
T15 sequence (whole entry): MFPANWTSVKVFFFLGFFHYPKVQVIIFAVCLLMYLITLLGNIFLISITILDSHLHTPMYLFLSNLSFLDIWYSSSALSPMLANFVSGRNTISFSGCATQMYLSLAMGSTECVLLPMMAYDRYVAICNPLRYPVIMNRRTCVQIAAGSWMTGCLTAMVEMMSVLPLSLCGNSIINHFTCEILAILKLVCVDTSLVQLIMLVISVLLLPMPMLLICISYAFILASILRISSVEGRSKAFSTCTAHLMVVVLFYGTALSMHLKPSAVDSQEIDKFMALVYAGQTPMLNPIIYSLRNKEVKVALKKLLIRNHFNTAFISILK
Summary of the method: as §1

[16] = target: T16, OR13G1 (Homo sapiens) (UniProt Q8NGZ3)
T16 sequence (whole entry): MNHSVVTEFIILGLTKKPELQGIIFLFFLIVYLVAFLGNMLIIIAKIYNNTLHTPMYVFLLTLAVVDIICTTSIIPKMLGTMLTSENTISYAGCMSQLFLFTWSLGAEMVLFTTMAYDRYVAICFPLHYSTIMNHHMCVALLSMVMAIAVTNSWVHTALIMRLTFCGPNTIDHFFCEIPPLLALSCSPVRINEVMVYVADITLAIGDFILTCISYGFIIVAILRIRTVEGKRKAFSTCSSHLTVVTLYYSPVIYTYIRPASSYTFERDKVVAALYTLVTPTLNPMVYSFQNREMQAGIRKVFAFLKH
Summary of the method: as §1

[17] = target: T17, OR11H12 (Homo sapiens) (UniProt B2RN74)
T17 sequence (whole entry): T1 sequence (whole entry) with H7Q, S33T, I49T, R68W, Y156C, K181M, L199R, P269S
Summary of the method: as §1

Measured: odorant receptor agonist call

CCCCC(S)C(C)CO (stereo not given)
not listed: [17]
inactive: all other assays above

CC1=C(O)C(=O)OC1C (stereo not given)
inactive: all assays above

CCC(S)C(C)CO (stereo not given)
not listed: [17]
inactive: all other assays above

CCC1OC(C)=C(O)C1=O (stereo not given)
inactive: all assays above

CCCCCCC=CCCC=O
inactive: all assays above

CC1=C(O)C(=O)C(C)O1 (stereo not given)
inactive: all assays above

CC(CO)CS (stereo not given)
active: [11]
not listed: [17]
inactive: all other assays above

O=c1ccc2ccccc2o1
active: [17]

O=C1CCOc2ccccc21
inactive: [17]

CCCC(S)CCOC(C)=O (stereo not given)
inactive: all assays above
